According to ChEMBL document CHEMBL1132121, “Potent, low-molecular-weight non-peptide inhibitors of malarial aspartyl protease plasmepsin II” (J Med Chem, 1999):

What was measured:
Cathepsin D = Cathepsin D (Homo sapiens, UniProt P07339); experiment: Compound was tested for the inhibitory activity against human liver cathepsin D
Summary of the method: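 Human liver cathepsin D, 0.7 nM final, in 0.1 M formic acid buffer pH 3.7. […] Fluorescence (ex 336/em 490 nm) followed over time. Ki obtained by nonlinear fit to the Williams–Morrison tight-binding equation.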

Plasmepsin II = Plasmepsin II (Plasmodium falciparum, UniProt P46925); experiment: Inhibitory activity against plasmepsin-2
Chain of Plasmepsin II (P46925 whole entry): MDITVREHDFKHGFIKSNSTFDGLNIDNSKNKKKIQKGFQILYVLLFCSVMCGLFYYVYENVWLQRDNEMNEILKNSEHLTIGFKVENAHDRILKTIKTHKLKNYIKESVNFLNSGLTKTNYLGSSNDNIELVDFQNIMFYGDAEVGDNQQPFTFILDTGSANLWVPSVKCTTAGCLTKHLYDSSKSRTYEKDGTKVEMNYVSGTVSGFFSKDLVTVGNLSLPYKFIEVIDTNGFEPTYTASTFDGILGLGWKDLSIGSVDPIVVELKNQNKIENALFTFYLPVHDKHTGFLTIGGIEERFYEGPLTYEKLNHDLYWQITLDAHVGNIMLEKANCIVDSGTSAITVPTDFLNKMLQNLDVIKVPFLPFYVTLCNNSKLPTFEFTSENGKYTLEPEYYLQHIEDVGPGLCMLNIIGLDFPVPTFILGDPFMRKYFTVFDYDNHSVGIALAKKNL
Summary of the method: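 Activated Plm II proenzyme, 0.6–0.7 nM final, in 0.1 M sodium acetate pH 5.0 with 10% glycerin and 0.01% Tween-20. Inhibitor in DMSO, preincubated 4.5 min at 25 °C, then DABCYL/EDANS fluorogenic peptide substrate added (Km 0.75 μM). Fluorescence (ex 336/em 490 nm) followed over time. Five to six inhibitor concentrations, duplicate or triplicate. Ki by Williams–Morrison nonlinear fit.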

Chain of Cathepsin D (P07339 65-162 limits assumed): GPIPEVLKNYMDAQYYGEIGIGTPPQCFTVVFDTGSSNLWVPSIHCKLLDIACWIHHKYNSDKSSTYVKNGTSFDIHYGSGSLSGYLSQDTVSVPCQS
Chain of Cathepsin D (P07339 169-412 limits assumed): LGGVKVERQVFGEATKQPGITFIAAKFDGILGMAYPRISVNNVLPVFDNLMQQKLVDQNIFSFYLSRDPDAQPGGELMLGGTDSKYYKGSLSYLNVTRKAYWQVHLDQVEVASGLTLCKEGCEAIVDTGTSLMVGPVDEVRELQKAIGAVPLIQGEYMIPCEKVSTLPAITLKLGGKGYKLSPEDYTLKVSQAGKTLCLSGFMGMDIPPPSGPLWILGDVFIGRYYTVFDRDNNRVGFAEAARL

Ki (Cathepsin D)	Ki (Plasmepsin II)	SMILES
5.8 nM	2 nM	CN1CCC(C(=O)N(CCc2ccc3c(c2)OCO3)C[C@H](O)[C@H](Cc2ccccc2)NC(=O)COc2cccc(Cl)c2)CC1
4.3 nM	4.8 nM	COc1cc(C(=O)N[C@@H](Cc2ccccc2)[C@@H](O)CN(CCc2ccc3c(c2)OCO3)C(=O)C2CCN(C(C)=O)CC2)cc(OC)c1OCc1ccccc1
–	100 nM	COc1cc(C(=O)N[C@@H](Cc2ccccc2)[C@@H](O)CN(CCc2ccc3c(c2)OCO3)C(=O)CCN2C(=O)c3ccccc3C2=O)cc(OC)c1OCc1ccccc1
9.8 nM	2 nM	COc1ccc(CCN(C[C@H](O)[C@H](Cc2ccccc2)NC(=O)COc2cccc(Cl)c2)C(=O)C2CCN(C)CC2)cc1
–	300 nM	Cc1ccc(C)c(OCC(=O)N[C@@H](Cc2ccccc2)[C@@H](O)CN(CCc2ccc3c(c2)OCO3)C(=O)CCN2C(=O)c3ccccc3C2=O)c1
63 nM	4.3 nM	COc1ccc(CCN(C[C@H](O)[C@H](Cc2ccccc2)NC(=O)COc2cccc(Cl)c2)C(=O)C2CCNCC2)cc1
1.3 nM	3 nM	CC(=O)N1CCC(C(=O)N(CCc2ccc3c(c2)OCO3)C[C@H](O)[C@H](Cc2ccccc2)NC(=O)CNc2cccc(Cl)c2)CC1
–	220 nM	O=C(COc1cccc(Cl)c1)N[C@@H](Cc1ccccc1)[C@@H](O)CN(CCc1ccc2c(c1)OCO2)C(=O)CCN1C(=O)c2ccccc2C1=O
1.9 nM	4 nM	CC(=O)N1CCC(C(=O)N(CCc2ccc3c(c2)OCO3)C[C@H](O)[C@H](Cc2ccccc2)NC(=O)COc2cccc(Cl)c2)CC1
71 nM	9 nM	COc1ccc(CCN(C[C@H](O)[C@H](Cc2ccccc2)NC(=O)c2cc(OC)c(OCc3ccccc3)c(OC)c2)C(=O)C2CCNCC2)cc1
58 nM	4.1 nM	COc1ccc(CCN(C[C@H](O)[C@H](Cc2ccccc2)NC(=O)c2cc(OC)c(OCc3ccccc3)c(OC)c2)C(=O)C2CCN(C)CC2)cc1
